Test results published in paper PMC3787807 (Journal of Natural Products, 2013).

Experiments:
[1] = biological target: TgACTI (T. gondii actin) (Toxoplasma gondii, UniProt P53476); assay: Ninety-degree light scattering of TgACTI polymerization; assay type: biochemical; conditions: 5 μM TgACTI in F-buffer, compounds at 0.25, 1 or 2 μM, 9000 s
Outline: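 Baculovirus-expressed N-His TgACTI was Ni-NTA purified, dialysed into G buffer (pH 8.0, 0.2 mM ATP) and spun at 100000g to remove aggregates. It was held at 5 μM in G buffer at 21 °C, with ex/em 310 nm. After a steady baseline, 10× F buffer (500 mM KCl, 20 mM MgCl2, 10 mM ATP) went in at 1/10 volume with compound or DMSO control. Scatter counted for 9000 s.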

[2] = tested on: human cells; conditions: read-out: EC50, growth inhibition of human cells; cited from earlier work
[3] = tested on: T. gondii; assay: Inhibition of T. gondii proliferation; assay type: cell-based, Toxoplasma gondii; conditions: T. gondii growth on HFF monolayers
Outline: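 β-gal-expressing parasites preincubated 30 min with compound dilutions in DMEM/10% FBS/gentamicin with 0.2% DMSO, then seeded at 500/well onto confluent HFF. Compound kept continuously or washed out after 2 or 48 h. After 72 h at 37 °C, 5% CO2, cells lysed and given chlorophenol red-β-D-galactopyranoside substrate. A570 normalised to untreated. EC50 from variable-slope log(inhibitor)–response fits, three experiments (n = 4 replicates).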

Sequence of TgACTI (T. gondii actin) (P53476 whole entry): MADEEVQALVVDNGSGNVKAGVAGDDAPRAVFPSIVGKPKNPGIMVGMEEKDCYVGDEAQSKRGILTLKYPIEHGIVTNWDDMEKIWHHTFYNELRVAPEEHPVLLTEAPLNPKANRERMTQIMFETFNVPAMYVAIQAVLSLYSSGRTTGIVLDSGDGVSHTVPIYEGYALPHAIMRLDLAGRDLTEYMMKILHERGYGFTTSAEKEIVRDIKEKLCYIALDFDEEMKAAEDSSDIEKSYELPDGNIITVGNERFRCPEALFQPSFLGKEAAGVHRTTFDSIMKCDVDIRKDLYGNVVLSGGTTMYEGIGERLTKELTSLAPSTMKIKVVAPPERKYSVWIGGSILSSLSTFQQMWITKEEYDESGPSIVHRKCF

SMILES | TgACTI polymerization (light scattering) [1] | EC50 [2] | activity against the parasite (in words) [3]
CO[C@@H]1C(=O)O[C@H](C)[C@H](C)/C=C(\C)C[C@H](C)C(=O)N[C@@H](C)C(=O)N(C)[C@H](Cc2c[nH]c3ccccc23)C(=O)N[C@H]1c1ccccc1 [2a, synthetic chondramide A] | promote actin polymerization |  | 
CO[C@@H]1C(=O)O[C@H](C)[C@H](C)/C=C(\C)C[C@H](C)C(=O)N[C@@H](C)C(=O)N(C)[C@H](Cc2c[nH]c3ccccc23)C(=O)N[C@H]1c1ccc(C(N)=O)cc1 [2k] |  | ~1400 nM | eliminated activity against the parasite
C/C1=C\[C@H](C)C[C@H](C)OC(=O)C[C@H](c2ccc(O)cc2)NC(=O)[C@@H](Cc2c(Br)[nH]c3ccccc23)N(C)C(=O)[C@H](C)NC(=O)[C@@H](C)C1 [compound 1, Jasplakinolide, reference compound] | promote actin polymerization |  | 
CO[C@@H]1C(=O)O[C@H](C)[C@H](C)/C=C(\C)C[C@H](C)C(=O)N[C@@H](C)C(=O)N(C)[C@H](Cc2c[nH]c3ccccc23)C(=O)N[C@H]1c1ccc(O)cc1 [compound 2, chondramide A] | promote actin polymerization |  | 
